These results are taken from PubChem BioAssay AID652138 (The Scripps Research Institute Molecular Screening Center, 2013).

The structures appear in SMILES notation. Active and inactive are the calls of the source.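 The calls were made as follows: active = IC50 at or below 10 µM, the dose giving half-maximal inhibition of the luminescence signal; inactive = IC50 above 10 µM.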

Perilipin-5 (Homo sapiens) + 1-acylglycerol-3-phosphate O-acyltransferase ABHD5 (Homo sapiens), sequence (Q00G26 whole entry, looked up): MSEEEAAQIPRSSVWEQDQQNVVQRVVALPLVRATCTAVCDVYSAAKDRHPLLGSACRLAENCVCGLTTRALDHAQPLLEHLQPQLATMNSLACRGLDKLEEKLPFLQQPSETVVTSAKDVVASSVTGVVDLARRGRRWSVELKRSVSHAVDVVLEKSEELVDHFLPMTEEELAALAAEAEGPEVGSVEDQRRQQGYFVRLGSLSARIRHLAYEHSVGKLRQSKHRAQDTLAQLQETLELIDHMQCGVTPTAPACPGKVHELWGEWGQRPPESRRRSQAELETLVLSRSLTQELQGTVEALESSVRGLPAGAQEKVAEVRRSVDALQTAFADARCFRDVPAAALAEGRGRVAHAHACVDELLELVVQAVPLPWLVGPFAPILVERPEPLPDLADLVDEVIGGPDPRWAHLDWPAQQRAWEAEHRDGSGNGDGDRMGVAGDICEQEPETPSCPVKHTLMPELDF
Perilipin-5 (Homo sapiens) + 1-acylglycerol-3-phosphate O-acyltransferase ABHD5 (Homo sapiens), sequence (Q8WTS1 whole entry, looked up): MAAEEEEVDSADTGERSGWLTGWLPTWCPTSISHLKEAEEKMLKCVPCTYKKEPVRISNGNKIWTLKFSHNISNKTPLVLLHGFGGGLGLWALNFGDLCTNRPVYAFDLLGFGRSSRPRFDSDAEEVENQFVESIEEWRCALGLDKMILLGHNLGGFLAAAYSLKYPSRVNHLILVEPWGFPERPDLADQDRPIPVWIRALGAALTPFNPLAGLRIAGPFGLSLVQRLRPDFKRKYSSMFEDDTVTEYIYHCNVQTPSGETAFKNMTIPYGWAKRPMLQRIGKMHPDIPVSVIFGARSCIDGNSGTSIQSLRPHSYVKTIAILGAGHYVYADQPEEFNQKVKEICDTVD

The assay addresses Perilipin-5 (Homo sapiens) + 1-acylglycerol-3-phosphate O-acyltransferase ABHD5 (Homo sapiens) (UniProt Q00G26+Q8WTS1). The assay can be described thus: ABHD5-PLIN5 binding inhibitors, late-stage follow-up, biochemical, luminescence, dose response, round 3 (AID 652138). Conditions: split G. princeps luciferase complementation, 4 h. The method, boiled down:
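System: split Gaussia princeps luciferase complementation, LucC-tagged ABHD5 with LucN-tagged MLDP; Times: 4 h interaction at 25 °C, then 30 min substrate; Benchmarks: DMSO as low control, 25 µM trans-chalcone as high control; Dosing: 10 points, 1:3 steps, up to 40 µM; Technique: coelenterazine luminescence.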
With `CCCCCCNC(=O)Nc1ccc2c(c1)N(C)C(=O)c1ccccc1S2`, the IC50 (in general, the point on the concentration scale where inhibition reaches its midpoint) was 4.71 µM. In the case of `CCCCNC(=O)Nc1ccc2c(c1)N(C)C(=O)c1ccccc1S2` it was “inactive”. Take `CCCCCCCNC(=O)Nc1ccc2c(c1)N(C)C(=O)c1ccccc1S2`: the IC50 is 7.78 µM. In the case of `CN1C(=O)c2ccccc2Sc2ccc(NC(=O)NCCCc3ccccc3)cc21` it was 4.04 µM; in that of `CCCCCNC(=O)Nc1ccc2c(c1)N(C)C(=O)c1ccccc1S2`, 3.32 µM; in that of `Cc1ccc2c(CC(=O)N3CCN(S(=O)(=O)c4ccc5c(c4)OCCO5)CC3)coc2c1`, “inactive”.
